Compounds with a hit are over-represented: about 4.3% of the library has one in this group of screens.
PREPL inhibitor – human PREPL enzyme inhibition. 320,000 tested, 0.68% active. AID 2751. inhibition, % at 5.96 µM. recombinant PREPL, fluorescence polarization activity-based probe; in the data active = inhibition above about 43%;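 also: 0% = enzyme with DMSO and 100% = wells lacking enzyme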
UBC9 SUMO inh – SUMOylation inhibition | AID 2006 | HTRF SUMOylation assay, SAE1/SAE2 + UBC9, in vitro | inhibition, % at 35 µM | 290,000 tested, 0.36% active | P63279; in the data active = inhibition above about 50%, passing the limit was not always enough
RBBP9 inhibitor – inhibitors of human serine hydrolase RBBP9. O75884. recombinant RBBP9, FP-Rh probe fluorescence polarization. inhibition, % at 7.94 µM. 220,000 tested, 0.2% active. AID 1515;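 active = inhibition above the campaign mean of all tested compounds plus 3 SD, cut at about 14% in these data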;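 also: plate controls were DMSO wells with RBBP9 for no effect and wells lacking RBBP9 protein for full effect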
Target sequence (O75884 whole entry, looked up): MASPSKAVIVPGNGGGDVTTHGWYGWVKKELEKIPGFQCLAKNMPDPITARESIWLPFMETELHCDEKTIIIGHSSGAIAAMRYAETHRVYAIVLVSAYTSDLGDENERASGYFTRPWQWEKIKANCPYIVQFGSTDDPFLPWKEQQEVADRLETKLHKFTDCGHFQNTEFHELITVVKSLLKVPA
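Assay system: recombinant human RBBP9; Reagent: Serine-hydrolase probe FP-Rh, 375 nM pre-mixing; Doses: 7.94 µM single dose, 0.794% DMSO; Incubation: 30 min then 45 min, 25 °C; Detection: fluorescence polarization (mP), excitation 525 nm, emission 598 nm; Evaluation: percent inhibition from mP, scaled between DMSO and no-protein wells.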
UBC13 polyUb – blocks human UBC13 polyubiquitin chain formation. inhibition, % at 20 µM. P61088. TR-FRET. 330,000 tested, 0.47% active; in the data active = inhibition above about 45%, passing the limit was not always enough
Target sequence (P61088 whole entry, looked up): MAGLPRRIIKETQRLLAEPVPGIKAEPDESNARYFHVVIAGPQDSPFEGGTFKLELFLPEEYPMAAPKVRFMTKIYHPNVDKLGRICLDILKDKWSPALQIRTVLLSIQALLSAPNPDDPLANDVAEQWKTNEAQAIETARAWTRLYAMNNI
Rin1-Abl PPI inh – human Rin1-Abl interaction inhibition; TR-FRET Rin1/Abl binding, biochemical; inhibition, % at 7.35 µM; 360,000 tested, 0.4% active; in the data active = inhibition above about 5%, passing the limit was not always enough
ALR inh – human ALR oxidase inhibition via reduced H2O2. P55789. purified ALR, DTT oxidation, H2O2 HRP-luminol luminescence. inhibition, % (concentration not given with the values). 290,000 tested, 3.8% active. AID 485317;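 active = mean replicate inhibition above about 79%, with every replicate also reaching it, limit read from the data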
Target sequence (P55789 whole entry, looked up): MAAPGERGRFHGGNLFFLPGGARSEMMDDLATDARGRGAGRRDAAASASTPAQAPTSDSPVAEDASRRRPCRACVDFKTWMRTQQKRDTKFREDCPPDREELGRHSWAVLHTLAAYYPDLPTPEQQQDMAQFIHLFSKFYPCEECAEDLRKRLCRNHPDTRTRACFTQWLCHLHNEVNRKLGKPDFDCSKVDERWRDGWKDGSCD
RBBP9 confirm – human RBBP9 inhibition, confirmation; inhibition, % at 7.94 µM; recombinant RBBP9, FP-Rh probe fluorescence polarization; AID 1537; shares compounds with RBBP9 inhibitor; 410 tested, 36% active;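 active = inhibition above the hit cutoff derived for the primary screen, cut at about 15% in these data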;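 also: 0% = RBBP9 with DMSO and 100% = wells lacking RBBP9 protein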
* = called active by the depositor.

For Cc1ccc(C(=O)NCC(=O)OCC(=O)NC(C)C2CC3CCC2C3)cc1 (centres undefined) the results were UBC13 polyUb 1 and Rin1-Abl PPI inh 2.
For CC(=O)c1ccc(OC(=O)C2CC(=O)N(c3cccc(C)c3)C2)cc1 (centres undefined) the results were PREPL inhibitor 12, UBC9 SUMO inh -3, RBBP9 inhibitor 16*, UBC13 polyUb -4, Rin1-Abl PPI inh 0, ALR inh 30 and RBBP9 confirm 4.
Screening Cc1[nH]c2ccccc2c1C(=O)CN1CCCC1 returned PREPL inhibitor -1, UBC9 SUMO inh 13, RBBP9 inhibitor -8, UBC13 polyUb 4, Rin1-Abl PPI inh 1 and ALR inh -15.
Screening O=C(Nc1nnc(-c2ccco2)o1)c1ccc(Br)s1 returned Rin1-Abl PPI inh 4.
For CCC(=O)N/C(=N/c1nc(C)cc(C)n1)Nc1ccc(OC)cc1 the results were PREPL inhibitor 8, UBC9 SUMO inh 9, RBBP9 inhibitor 19*, UBC13 polyUb -3, Rin1-Abl PPI inh -1, ALR inh -2 and RBBP9 confirm 6.
COc1cc(C(=O)O/N=C2/C=C(C)C(=O)C=C2C)cc(OC)c1OC was read as PREPL inhibitor 3, UBC9 SUMO inh 3, RBBP9 inhibitor 4, UBC13 polyUb -15, Rin1-Abl PPI inh -1 and ALR inh 26.
COC(=O)/C(=C/Nc1ccc(O)cc1)[N+](=O)[O-] was read as PREPL inhibitor 31, UBC9 SUMO inh 27, RBBP9 inhibitor 38*, UBC13 polyUb -1, Rin1-Abl PPI inh 2 and RBBP9 confirm 9.
Screening O=C1C(C2=NC(c3ccccn3)C3C(=O)N(c4ccccc4)C(=O)C23)=C(O)c2ccccc21 (centres undefined) returned PREPL inhibitor -8, UBC9 SUMO inh -8, RBBP9 inhibitor 60*, UBC13 polyUb -11, Rin1-Abl PPI inh 3, ALR inh -3 and RBBP9 confirm 8.
Screening C=CCN=c1scc(C)n1/N=C/c1ccc(O)c(O)c1 returned PREPL inhibitor 19, UBC9 SUMO inh -8, RBBP9 inhibitor 23*, UBC13 polyUb 16, Rin1-Abl PPI inh 1, ALR inh 99* and RBBP9 confirm 24*.
Screening N=C1/C(=C\c2ccc(-c3cc(Cl)cc(Cl)c3)o2)C(=O)N=C2SC=C(c3ccccc3)N12 returned PREPL inhibitor 5, UBC9 SUMO inh 38, RBBP9 inhibitor -3, UBC13 polyUb -26, Rin1-Abl PPI inh 1 and ALR inh 6.
`CC1CCCCN1CCNC(=O)c1ccc2c(=O)n(CCc3ccccc3)c(=O)[nH]c2c1` (centres undefined) gave PREPL inhibitor 12, UBC9 SUMO inh 22, RBBP9 inhibitor 2, UBC13 polyUb 21, Rin1-Abl PPI inh 2 and ALR inh 4.
For CCOC(=O)C1(Cc2ccc(OC)cc2)CCN(C(=O)c2cccc3nccnc23)CC1 the results were PREPL inhibitor -3, UBC9 SUMO inh 9, RBBP9 inhibitor 16*, UBC13 polyUb 7, Rin1-Abl PPI inh -2, ALR inh -25 and RBBP9 confirm 2.
Screening N#Cc1ccsc1NC(=O)CSc1ncn[nH]1 returned PREPL inhibitor -2, UBC9 SUMO inh -19, RBBP9 inhibitor 15*, UBC13 polyUb 0, Rin1-Abl PPI inh 0, ALR inh -3 and RBBP9 confirm 2.
Screening Cc1cc(C)nc(/N=C(\NC(=O)C(C)(C)C)Nc2ccc(F)cc2)n1 returned PREPL inhibitor 2, UBC9 SUMO inh 12, RBBP9 inhibitor 15*, UBC13 polyUb 0, Rin1-Abl PPI inh -2, ALR inh 1 and RBBP9 confirm 7.
CSc1nnc(N2C(=O)C(O)=C(C(=O)c3ccco3)C2c2cccc(Cl)c2)s1 (centres undefined) was read as PREPL inhibitor -15, UBC9 SUMO inh 8, Rin1-Abl PPI inh -1 and ALR inh 87*.
COC(=O)[C@@H]1CC[C@H](C)[C@@H](c2ccc(C)cc2)N1C(=O)c1ccc(/C=N/OCC[C@@H]2C=C[C@H](OC(C)=O)[C@@H](COC(C)=O)O2)cc1 was read as PREPL inhibitor 5, UBC9 SUMO inh -20, RBBP9 inhibitor -12 and UBC13 polyUb -7.
Screening Cc1cc2c3ccccc3ncn2n1 returned PREPL inhibitor 12, UBC9 SUMO inh 33, RBBP9 inhibitor -1, UBC13 polyUb -5, Rin1-Abl PPI inh 0 and ALR inh 3.
Screening Cc1sc2ncnc(N3CCC(C(=O)Nc4cc(C(F)(F)F)ccc4OCC(F)(F)F)CC3)c2c1C returned Rin1-Abl PPI inh 2.
`Cc1[nH]c2ccccc2c1/C=N/NC(=O)c1cc(-c2ccccc2)n[nH]1` gave PREPL inhibitor 33, UBC9 SUMO inh -38, RBBP9 inhibitor 19*, UBC13 polyUb -1, Rin1-Abl PPI inh -3 and RBBP9 confirm 25*.
`Cc1cc(C)nc(Sc2c(C)nn(-c3ccccc3)c2C)n1` gave PREPL inhibitor 15, UBC9 SUMO inh 16, RBBP9 inhibitor 15*, UBC13 polyUb 2, Rin1-Abl PPI inh 2, ALR inh 80* and RBBP9 confirm 0.
For CCc1nc2ccc(C(=O)NCc3cccs3)cn2c1N(CC)CCN(C)C the results were Rin1-Abl PPI inh 6.
Screening CN=c1scc(-c2ccco2)n1/N=C/c1ccc(O)c(O)c1 returned UBC9 SUMO inh -8, RBBP9 inhibitor 26*, UBC13 polyUb -11, Rin1-Abl PPI inh 3 and RBBP9 confirm 6.
Screening N#Cc1ccc(-c2ccccc2)nc1SCC(=O)c1cc2ccccc2oc1=O returned PREPL inhibitor 22, UBC9 SUMO inh -1, RBBP9 inhibitor 30*, UBC13 polyUb -16, Rin1-Abl PPI inh -1, ALR inh -4 and RBBP9 confirm -57.
For O=c1ccc(N=Nc2ccccc2)ccc1O the results were PREPL inhibitor 8, UBC9 SUMO inh -1, RBBP9 inhibitor 18*, Rin1-Abl PPI inh 3, ALR inh 98* and RBBP9 confirm 4.
For Cc1ccc(S(=O)(=O)NC(=O)Nc2cc(C)ccc2F)cc1 the results were PREPL inhibitor 13, UBC9 SUMO inh -2, RBBP9 inhibitor -6, UBC13 polyUb -7, Rin1-Abl PPI inh 2 and ALR inh -7.
For CN(C(=O)/C=C/c1ccco1)c1ccccc1C(=O)O the results were PREPL inhibitor -10, UBC9 SUMO inh 0, RBBP9 inhibitor 17*, UBC13 polyUb -6, Rin1-Abl PPI inh 0, ALR inh 12 and RBBP9 confirm 5.
`COC(=O)c1cnc(Nc2nc(C(N)c3ccccc3Cl)cs2)nc1C(F)(F)F` (centres undefined) gave Rin1-Abl PPI inh 2.
